Assay results as given in ChEMBL document CHEMBL5257040, “Discovery of VU2957 (Valiglurax): An mGlu4 Positive Allosteric Modulator Evaluated as a Preclinical Candidate for the Treatment of Parkinson's Disease” (ACS Med Chem Lett, 2019).
pEC50: −log10 of the molar value.

Columns and labels:
Cytochrome P450 1A2 = Cytochrome P450 1A2 (Homo sapiens, UniProt P05177); experiment: Induction of CYP1A2 in human hepatocytes; assay type: ADME, cell-based
Method in brief: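 CYP1A2, 2B6 and 3A4 induction measured in human hepatocytes.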

[1] = Brain to plasma permeability coefficient, Kp in Sprague-Dawley rat at 0.2 mg/kg, iv and measured upto 24 hrs by LC-MS/MS analysis; assay type: ADME, organism-based
Method in brief: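 Total brain to total plasma partition coefficient (Kp) measured in mouse, SD rat and cynomolgus monkey. The unbound ratio (Kp,uu) was corrected with brain homogenate binding. Values are means of two to three animals.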

[2] = Oral bioavailability in Cynomolgus monkey at 3 mg/kg administered as spray-dried dispersion formulation and measured upto 24 hrs by LC-MS/MS analysis; assay type: ADME, organism-based, Macaca fascicularis; conditions: in vivo
Method in brief: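 Cynomolgus oral dosing used a spray-dried dispersion of the compound with HPMCP-HP55 polymer at a 25%/75% drug-to-polymer ratio. Oral bioavailability (%F) was determined from plasma exposure.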

[3] = biological target: Metabotropic glutamate receptor 1 (Rattus norvegicus, UniProt P23385); experiment: Positive allosteric modulator activity at rat mGlu1 in human HEK cells assessed assessed as increase in calcium flux preincubated for 2.5 mins followed by gluatamate addition by Fluo-4 AM dye based calcium mobilization assay; assay type: cell-based
[4] = AUC (0 to infinity) in Cynomolgus monkey at 3 mg/kg, po and measured upto 24 hrs by LC-MS/MS analysis; assay type: ADME, organism-based, Macaca fascicularis; set-up: time < 24 hrs, dose 3 mg/kg, route po; conditions: in vivo
Method in brief: (§1)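 Single oral 3 mg/kg dose in mouse, SD rat, beagle dog and cynomolgus monkey. Total plasma exposure after the oral dose gave Cmax, Tmax, AUC0-inf and F. Values are means of two to three animals.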

[5] = Clearance in Cynomolgus monkey plasma at 0.2 mg/kg, iv and measured upto 24 hrs by LC-MS/MS analysis; assay type: ADME, organism-based, Macaca fascicularis
Method in brief: (§2)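 Single intravenous doses: mouse 1 mg/kg, SD rat 0.2 mg/kg, beagle dog 0.5 mg/kg, cynomolgus monkey 0.2 mg/kg. Plasma clearance, Vss and elimination half-life came from the plasma profiles. Values are means of two to three animals.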

KCNQ1/MINK = KCNQ1/MINK (Homo sapiens, UniProt P51787+Q8N4C8); experiment: Inhibition of KCNQ1/MINK (unknown origin) at 10 uM; assay type: toxicity
Method in brief: (§3)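 Cardiac ion channel electrophysiology (functional EP) panel, with percent inhibition measured at 10 μM.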

Kv4.3/KChIP2 = Kv4.3/KChIP2 (Homo sapiens, UniProt Q9NS61+Q9UK17); experiment: Inhibition of Kv4.3/KChIP2 (unknown origin) at 10 uM; assay type: toxicity; method in brief: as §3
[6] = Protein binding in rat plasma assessed as fraction unbound incubated for 4 hrs by equilibrium dialysis based LC/MS/MS analysis; assay type: ADME, cell-free
[7] = Genotoxicity in Salmonella typhimurium […] in presence of S9 fraction by Ames test; assay type: toxicity, subcellular; conditions: salmonella enterica subsp. enterica serovar typhimurium
Method in brief: (§4)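 Ames bacterial reverse mutation test in strains TA98 and […], run with and without S9 metabolic activation.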

[8] = biological target: Amine oxidase [flavin-containing] B (Homo sapiens, UniProt P27338); experiment: Binding affinity to MAO-B (unknown origin)
[9] = Elimination half life in Beagle dog at 0.5 mg/kg, iv and measured upto 24 hrs by LC-MS/MS analysis; assay type: ADME, organism-based, Canis lupus familiaris; conditions: in vivo, read-out: beta t1/2 (converted); method in brief: as §2
[10] = Drug uptake in plasma of haloperidol-induced catalepsy Sprague-Dawley rat model at 0.3 to 30 mg/kg,po; assay type: ADME, organism-based; conditions: in vivo, dose 0.3-30 mg/kg
Method in brief: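 Rats were given haloperidol 1.5 mg/kg i.p. to induce catalepsy and dosed orally at 0.3–30 mg/kg, N = 8–10 per group. Total plasma and CSF concentrations were measured alongside the catalepsy read-out. Satellite rats were used for PK in the time-course study.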

[11] = Unbound brain-to-plasma concentration ratio in CD-1 mouse at 1 mg/kg,iv and measured upto 24 hrs by LC-MS/MS analysis; assay type: ADME, organism-based; conditions: read-out: K(p,uu,brain)
[12] = Metabolic stability in cynomolgus monkey liver microsomes assessed as intrinsic clearance at 1 uM preincubated for 5 mins followed by NADPH addition and measured for 45 mins by LC/MS/MS analysis; assay type: ADME, Macaca fascicularis, Microsome; conditions: time 50 min, read-out: CLH
P-gp (ABCB1) [13] = biological target: T1, P-gp (ABCB1) (Homo sapiens, UniProt P08183); experiment: Substrate activity at human P-gp assessed as apparent permeability; assay type: ADME; conditions: not told
[14] = AUC in Sprague-Dawley rat at 30 mg/kg, po administered as spray-dried dispersion formulation and measured after 24 hrs by LC-MS/MS analysis; assay type: ADME, organism-based; set-up: dose 30 mg/kg, time 24 hrs, route po; conditions: in vivo
Method in brief: (§5)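 Rats were dosed orally at 3, 10 and 30 mg/kg with a spray-dried dispersion of the free base and HPMCP-HP55 polymer (25%/75%), in 30% Dexolve. Total plasma Cmax and AUC were measured, N = 3.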

P-gp (ABCB1) [15] = biological target: T1, P-gp (ABCB1); experiment: Substrate activity at human P-gp assessed as efflux ratio; assay type: ADME; conditions: not told
[16] = Volume of distribution at steady state in CD-1 mouse plasma at 1 mg/kg, iv and measured upto 24 hrs by LC-MS/MS analysis; assay type: ADME, organism-based; conditions: read-out: Vdss
Method in brief: (§6)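 Single-dose iv and oral PK in separate arms: mouse 1 mg/kg iv / 3 mg/kg po, SD rat 0.2/3, beagle 0.5/3, cynomolgus 0.2/3 mg/kg. Plasma parameters (Vss, Tmax, F) are means of two to three animals per species.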

[17] = biological target: Nuclear receptor subfamily 1 group I member 2 (Homo sapiens, UniProt O75469); experiment: Activation of human PXR
[18] = Oral bioavailability in Sprague-Dawley rat at 3 mg/kg and measured upto 24 hrs by LC-MS/MS analysis; assay type: ADME, organism-based; conditions: in vivo; method in brief: as §6
Rattus norvegicus = experiment: Reversal of haloperidol-induced catalepsy Sprague-Dawley rat model assessed as minimum effective dose administered orally; assay type: functional; conditions: route po, read-out: MED
Method in brief: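 Sprague-Dawley rats received haloperidol 1.5 mg/kg i.p. to induce catalepsy, with the compound dosed orally at 0.3–30 mg/kg. Groups were 8–10 rats and compared with vehicle + haloperidol (p < 0.05). MED = lowest oral dose giving significant reversal.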

[19] = biological target: Metabotropic glutamate receptor 3 (Rattus norvegicus, UniProt P31422); experiment: Positive allosteric modulator activity at rat mGlu3 in human HEK cells co-expressing […] assessed as increase in by thallium flux preincubated for 2.5 mins followed by gluatamate addition by thallium flux assay; assay type: cell-based
[20] = Tmax in Sprague-Dawley rat at 3 mg/kg, po and measured upto 24 hrs by LC-MS/MS analysis; assay type: ADME, organism-based; conditions: in vivo; method in brief: as §6
[21] = Genotoxicity in Salmonella typhimurium TA98 by Ames test; assay type: toxicity; conditions: salmonella enterica subsp. enterica serovar typhimurium; method in brief: as §4
[22] = Protein binding in cynomolgus monkey plasma assessed as fraction unbound incubated for 4 hrs by equilibrium dialysis based LC/MS/MS analysis; assay type: ADME, cell-free, Macaca fascicularis
[23] = biological target: Metabotropic glutamate receptor 6 (Homo sapiens, UniProt O15303); experiment: Positive allosteric modulator activity at human mGlu6 in human HEK cells co-expressing […] assessed as increase in by thallium flux preincubated for 2.5 mins followed by gluatamate addition by thallium flux assay; assay type: cell-based
[24] = AUC (0 to infinity) in CD-1 mouse plasma at 3 mg/kg, po and measured upto 24 hrs by LC-MS/MS analysis; assay type: ADME, organism-based; set-up: dose 3 mg/kg, time < 24 hrs, route po; method in brief: as §1
[25] = Cmax in Sprague-Dawley rat at 3 mg/kg, po administered as spray-dried dispersion formulation and measured after 24 hrs by LC-MS/MS analysis; assay type: ADME, organism-based; set-up: time 24 hrs, dose 3 mg/kg, route po; conditions: in vivo; method in brief: as §5
[26] = Tmax in Cynomolgus monkey at 3 mg/kg, po and measured upto 24 hrs by LC-MS/MS analysis; assay type: ADME, organism-based, Macaca fascicularis; conditions: in vivo; method in brief: as §6

T1 sequence (P08183 whole entry): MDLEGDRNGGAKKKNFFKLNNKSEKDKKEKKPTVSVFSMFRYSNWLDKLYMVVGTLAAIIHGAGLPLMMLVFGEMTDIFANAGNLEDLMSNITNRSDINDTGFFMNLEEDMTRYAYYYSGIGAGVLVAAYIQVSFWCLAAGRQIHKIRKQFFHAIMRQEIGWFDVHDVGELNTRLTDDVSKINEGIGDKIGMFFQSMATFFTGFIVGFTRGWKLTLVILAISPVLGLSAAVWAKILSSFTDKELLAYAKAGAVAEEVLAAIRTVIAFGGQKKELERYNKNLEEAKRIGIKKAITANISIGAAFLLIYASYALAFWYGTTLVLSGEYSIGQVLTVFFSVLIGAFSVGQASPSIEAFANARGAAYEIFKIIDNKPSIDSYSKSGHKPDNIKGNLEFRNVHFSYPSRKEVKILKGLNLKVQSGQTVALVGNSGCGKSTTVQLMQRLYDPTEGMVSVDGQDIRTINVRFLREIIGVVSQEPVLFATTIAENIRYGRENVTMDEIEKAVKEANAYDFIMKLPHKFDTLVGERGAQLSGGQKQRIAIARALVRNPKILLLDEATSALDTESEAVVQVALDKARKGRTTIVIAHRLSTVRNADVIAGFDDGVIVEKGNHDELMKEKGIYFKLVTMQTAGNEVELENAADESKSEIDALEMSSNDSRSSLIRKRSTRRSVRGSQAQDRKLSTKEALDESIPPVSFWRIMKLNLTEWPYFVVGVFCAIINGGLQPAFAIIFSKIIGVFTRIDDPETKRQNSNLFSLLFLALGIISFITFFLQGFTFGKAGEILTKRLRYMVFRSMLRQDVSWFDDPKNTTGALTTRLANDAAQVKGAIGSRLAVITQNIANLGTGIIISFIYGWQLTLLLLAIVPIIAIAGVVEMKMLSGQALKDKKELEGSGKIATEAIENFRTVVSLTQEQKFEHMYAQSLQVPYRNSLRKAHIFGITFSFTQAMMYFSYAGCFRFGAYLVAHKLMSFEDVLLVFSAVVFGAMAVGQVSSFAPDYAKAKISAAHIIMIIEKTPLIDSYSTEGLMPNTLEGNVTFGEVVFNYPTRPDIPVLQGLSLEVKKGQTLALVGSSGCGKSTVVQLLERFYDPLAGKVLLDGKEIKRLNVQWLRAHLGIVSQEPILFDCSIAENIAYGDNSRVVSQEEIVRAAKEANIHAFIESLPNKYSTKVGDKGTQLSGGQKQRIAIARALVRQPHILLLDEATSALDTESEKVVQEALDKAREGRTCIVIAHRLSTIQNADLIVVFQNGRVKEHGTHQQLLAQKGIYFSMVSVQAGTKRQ
Sequence of Cytochrome P450 1A2 (P05177 whole entry): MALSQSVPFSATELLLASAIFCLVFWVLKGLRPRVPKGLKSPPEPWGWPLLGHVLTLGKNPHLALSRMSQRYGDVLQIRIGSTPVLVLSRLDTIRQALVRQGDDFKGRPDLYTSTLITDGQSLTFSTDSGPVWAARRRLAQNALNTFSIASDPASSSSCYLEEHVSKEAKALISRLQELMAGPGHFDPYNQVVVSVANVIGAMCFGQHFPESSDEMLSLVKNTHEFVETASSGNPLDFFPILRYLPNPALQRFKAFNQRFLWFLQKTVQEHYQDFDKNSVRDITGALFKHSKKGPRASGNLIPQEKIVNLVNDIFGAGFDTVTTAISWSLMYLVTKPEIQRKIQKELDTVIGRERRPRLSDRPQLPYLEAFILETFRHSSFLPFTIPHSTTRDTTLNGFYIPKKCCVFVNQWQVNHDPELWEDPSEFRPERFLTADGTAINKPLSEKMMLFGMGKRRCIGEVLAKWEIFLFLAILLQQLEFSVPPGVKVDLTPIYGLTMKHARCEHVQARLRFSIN
Sequence of Kv4.3/KChIP2 (Q9UK17 whole entry): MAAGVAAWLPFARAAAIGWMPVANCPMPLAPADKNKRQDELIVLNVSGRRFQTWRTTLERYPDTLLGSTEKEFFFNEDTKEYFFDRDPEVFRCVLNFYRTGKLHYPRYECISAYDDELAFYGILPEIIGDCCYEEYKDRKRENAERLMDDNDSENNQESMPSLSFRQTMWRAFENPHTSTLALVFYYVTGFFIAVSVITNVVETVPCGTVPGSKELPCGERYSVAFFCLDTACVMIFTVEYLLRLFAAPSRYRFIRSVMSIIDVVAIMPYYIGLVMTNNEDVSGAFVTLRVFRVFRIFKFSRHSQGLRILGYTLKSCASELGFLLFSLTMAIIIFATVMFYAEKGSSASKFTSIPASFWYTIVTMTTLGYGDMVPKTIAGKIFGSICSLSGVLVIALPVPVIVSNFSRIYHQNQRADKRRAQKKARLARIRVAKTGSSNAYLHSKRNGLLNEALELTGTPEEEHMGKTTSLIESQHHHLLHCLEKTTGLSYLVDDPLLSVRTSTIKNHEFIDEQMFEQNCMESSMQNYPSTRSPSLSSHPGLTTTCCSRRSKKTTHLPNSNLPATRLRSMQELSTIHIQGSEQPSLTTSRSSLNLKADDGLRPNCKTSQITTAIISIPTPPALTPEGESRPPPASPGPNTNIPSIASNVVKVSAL
Sequence of Kv4.3/KChIP2 (Q9NS61 whole entry): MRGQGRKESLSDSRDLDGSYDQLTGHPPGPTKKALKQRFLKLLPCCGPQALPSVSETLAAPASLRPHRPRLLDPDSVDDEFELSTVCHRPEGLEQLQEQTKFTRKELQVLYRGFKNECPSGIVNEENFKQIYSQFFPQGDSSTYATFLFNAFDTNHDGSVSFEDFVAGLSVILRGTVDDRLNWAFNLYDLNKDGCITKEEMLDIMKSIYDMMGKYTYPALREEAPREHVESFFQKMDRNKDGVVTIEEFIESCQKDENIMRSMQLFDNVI
Sequence of Metabotropic glutamate receptor 3 (P31422 whole entry): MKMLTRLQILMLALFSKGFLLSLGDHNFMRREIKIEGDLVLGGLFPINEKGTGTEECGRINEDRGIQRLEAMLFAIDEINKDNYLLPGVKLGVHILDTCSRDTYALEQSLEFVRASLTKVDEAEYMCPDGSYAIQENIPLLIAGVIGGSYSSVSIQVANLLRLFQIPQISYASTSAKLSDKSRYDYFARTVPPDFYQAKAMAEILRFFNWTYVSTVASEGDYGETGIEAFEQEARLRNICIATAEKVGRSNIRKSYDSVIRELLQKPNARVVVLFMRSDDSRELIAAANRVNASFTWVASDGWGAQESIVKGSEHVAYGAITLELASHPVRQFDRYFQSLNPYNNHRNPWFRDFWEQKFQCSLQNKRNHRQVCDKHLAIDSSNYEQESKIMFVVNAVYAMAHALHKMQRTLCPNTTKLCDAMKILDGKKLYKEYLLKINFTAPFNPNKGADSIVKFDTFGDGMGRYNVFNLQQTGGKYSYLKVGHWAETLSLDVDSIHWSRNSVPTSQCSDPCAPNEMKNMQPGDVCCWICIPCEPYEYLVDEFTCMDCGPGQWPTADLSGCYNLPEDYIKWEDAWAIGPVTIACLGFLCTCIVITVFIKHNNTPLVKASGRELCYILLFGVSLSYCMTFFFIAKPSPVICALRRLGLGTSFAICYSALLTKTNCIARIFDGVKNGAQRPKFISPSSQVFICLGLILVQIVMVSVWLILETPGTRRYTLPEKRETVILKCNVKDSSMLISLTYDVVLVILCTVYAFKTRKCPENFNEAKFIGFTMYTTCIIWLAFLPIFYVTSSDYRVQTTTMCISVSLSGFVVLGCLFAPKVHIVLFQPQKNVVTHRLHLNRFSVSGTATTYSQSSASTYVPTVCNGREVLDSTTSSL
Sequence of Nuclear receptor subfamily 1 group I member 2 (O75469 whole entry): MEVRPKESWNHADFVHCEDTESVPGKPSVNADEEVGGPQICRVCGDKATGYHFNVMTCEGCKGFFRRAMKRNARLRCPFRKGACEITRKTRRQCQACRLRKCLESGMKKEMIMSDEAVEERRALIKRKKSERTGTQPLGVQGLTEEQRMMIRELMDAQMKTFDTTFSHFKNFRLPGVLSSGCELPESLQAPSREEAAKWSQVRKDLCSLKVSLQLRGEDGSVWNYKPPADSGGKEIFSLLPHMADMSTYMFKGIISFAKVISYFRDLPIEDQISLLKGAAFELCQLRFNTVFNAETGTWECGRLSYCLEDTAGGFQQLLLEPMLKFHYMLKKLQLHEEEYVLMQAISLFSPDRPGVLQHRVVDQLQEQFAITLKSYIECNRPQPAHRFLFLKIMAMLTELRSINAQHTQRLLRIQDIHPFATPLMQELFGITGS
Sequence of Metabotropic glutamate receptor 6 (O15303 whole entry): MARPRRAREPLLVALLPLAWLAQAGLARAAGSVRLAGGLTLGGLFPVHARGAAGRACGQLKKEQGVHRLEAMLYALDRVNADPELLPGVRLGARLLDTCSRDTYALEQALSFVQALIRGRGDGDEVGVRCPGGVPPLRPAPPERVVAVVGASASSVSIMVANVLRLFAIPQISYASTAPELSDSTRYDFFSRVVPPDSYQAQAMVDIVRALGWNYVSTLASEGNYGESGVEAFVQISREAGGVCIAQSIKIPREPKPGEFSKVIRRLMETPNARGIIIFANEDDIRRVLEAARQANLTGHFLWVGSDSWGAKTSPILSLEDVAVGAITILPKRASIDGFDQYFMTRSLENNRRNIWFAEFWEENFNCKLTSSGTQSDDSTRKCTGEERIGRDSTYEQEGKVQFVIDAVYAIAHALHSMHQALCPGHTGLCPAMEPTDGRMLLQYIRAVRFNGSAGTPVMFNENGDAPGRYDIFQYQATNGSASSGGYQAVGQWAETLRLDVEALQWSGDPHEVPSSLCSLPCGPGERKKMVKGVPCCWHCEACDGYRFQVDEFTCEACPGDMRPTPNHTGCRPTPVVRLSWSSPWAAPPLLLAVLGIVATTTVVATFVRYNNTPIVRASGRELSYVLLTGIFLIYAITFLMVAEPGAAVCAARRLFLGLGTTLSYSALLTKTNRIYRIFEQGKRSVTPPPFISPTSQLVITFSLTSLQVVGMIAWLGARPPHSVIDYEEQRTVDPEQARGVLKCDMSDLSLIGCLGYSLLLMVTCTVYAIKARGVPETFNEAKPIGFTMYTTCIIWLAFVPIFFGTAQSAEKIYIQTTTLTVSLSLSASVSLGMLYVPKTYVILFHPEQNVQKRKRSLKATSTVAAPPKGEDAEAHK

Activity (Cytochrome P450 1A2): Not Active
Kp at 24 h [1]: 1.51
bioavailability [2]: 58%
pEC50 [3]: < 5.00
AUC(0-inf) [4]: 2.81 µM·h
clearance [5]: 17.1 mL/min/kg
fraction unbound at 4 h [6]: 0.01
pEC50 [8]: < 4.52
half-life [9]: 2.95 h
Kp uu at 24 h [11]: 0.16
CLint scaled at 1 µM [12]: 8.8 mL/min/kg
Papp (P-gp (ABCB1) [13]): 8 ×10⁻⁶ cm/s
AUC at 24 h [14]: 83.9 µM·h
efflux ratio (P-gp (ABCB1) [15]): 1.3
Vd [16]: 9.93 L/kg
Activity [17]: Not Active
bioavailability [18]: 100%
pEC50 [19]: < 5.00
Tmax [20]: 2 h
fraction unbound at 4 h [22]: 0.016
pEC50 [23]: < 5.00
AUC(0-inf) [24]: 1.55 µM·h
Cmax [25]: 630 nM
Tmax [26]: 6 h
Structure (SMILES): FC(F)(F)c1nccc2cc(Nc3n[nH]c4ncccc34)ccc12
inhibition at 10 µM (KCNQ1/MINK): < 50%
inhibition at 10 µM (Kv4.3/KChIP2): < 50%
Activity [7]: Non-Toxic
concentration [10]: 322 nM
minimal effective dose (Rattus norvegicus): 1 mg/kg
Activity [21]: Non-Toxic
